Results from publication PMC6559718 (Journal of biomolecular screening, 2016).

How the values were obtained:
[1] = test system: yeast strain expressing hANT4; assay: microbe, parasite or virus in culture; format: cell-based; settings: Saccharomyces cerevisiae, read-out: Activity hANT4 IC50
in vitro [2] = settings: Saccharomyces cerevisiae
in vitro [3] = settings: Saccharomyces cerevisiae; remark: listed apart in the source
[4] = test system: yeast strain expressing hANT2; assay: microbe, parasite or virus in culture; format: cell-based; settings: Saccharomyces cerevisiae, read-out: Activity hANT2 IC50
in vitro [5] = settings: Saccharomyces cerevisiae; remark: listed apart in the source
[6] = test system: yeast strain expressing hANT1; assay: microbe, parasite or virus in culture; format: cell-based; settings: Saccharomyces cerevisiae, read-out: Activity hANT1 IC50
[7] = test system: yeast strain expressing hANT3; assay: microbe, parasite or virus in culture; format: cell-based; settings: Saccharomyces cerevisiae, read-out: Activity hANT3 IC50
in vitro [8] = settings: Saccharomyces cerevisiae; remark: listed apart in the source
four hANT yeast strains [9] = assay: Yeast growth assay in YPEG medium, the four hANT yeast strains; format: cell-based, Saccharomyces cerevisiae; settings: hANT1, -2, -3 or -4 yeast strains, BKA final 50 μM
four hANT yeast strains [10] = test system: four hANT yeast strains
human ANT2 [11] = biological target: T1, human ANT2 (Homo sapiens, UniProt P05141); assay: ADP/ATP exchange with isolated yeast mitochondria expressing hANT2; format: biochemical; settings: for ADP/ATP exchange activity / ADP uptake: 10 μM, isolated yeast mitochondria, hANT2 (Fig. 2B left)
T1 sequence (P05141 1-298): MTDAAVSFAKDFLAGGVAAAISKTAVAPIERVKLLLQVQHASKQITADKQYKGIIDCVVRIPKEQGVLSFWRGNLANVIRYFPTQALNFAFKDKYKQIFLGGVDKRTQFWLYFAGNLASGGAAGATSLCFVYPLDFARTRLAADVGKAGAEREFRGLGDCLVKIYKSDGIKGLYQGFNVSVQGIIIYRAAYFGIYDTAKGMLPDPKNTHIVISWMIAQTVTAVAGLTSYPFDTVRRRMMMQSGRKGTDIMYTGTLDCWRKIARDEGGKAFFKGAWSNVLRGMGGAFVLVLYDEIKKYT

human ANT2 [12] = biological target: T1, human ANT2; assay: ADP/ATP exchange with Lactococcus lactis expressing hANT2; format: biochemical
human ANT isoforms [13] = assay: ADP/ATP exchange in L. lactis, human ANT isoforms; format: biochemical; settings: single-concentration test of compounds selected from the yeast growth assay
human ANT isoforms [14] = assay: ADP/ATP exchange in isolated yeast mitochondria, human ANT isoforms; format: biochemical
HCT116 cells = assay: Oxygen consumption rate in HCT116 cells; format: cell-based, human; settings: after ADP addition, leelamine 50 pM as printed
How it was run: (§1)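 Cells were kept in RPMI1640 with 10% FBS, plated at 20,000/well, and incubated overnight at 37 °C in 5% CO2. Before the assay, medium was replaced with MAS buffer (mannitol/sucrose/KH2PO4/MgCl2/HEPES/EGTA, 0.2% fatty-acid-free BSA, pH 7.4) plus 10 mM pyruvate and […]. Sequential injections were atpenin A5, 3.5 mM ADP, plasma membrane permeabilizer, then test compound or cATR control. OCR was read on an extracellular flux analyzer.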

human ANT1 [15] = biological target: T2, human ANT1 (Homo sapiens, UniProt P12235); assay: ADP/ATP exchange with Lactococcus lactis expressing hANT1; format: biochemical
T2 sequence (P12235 1-298): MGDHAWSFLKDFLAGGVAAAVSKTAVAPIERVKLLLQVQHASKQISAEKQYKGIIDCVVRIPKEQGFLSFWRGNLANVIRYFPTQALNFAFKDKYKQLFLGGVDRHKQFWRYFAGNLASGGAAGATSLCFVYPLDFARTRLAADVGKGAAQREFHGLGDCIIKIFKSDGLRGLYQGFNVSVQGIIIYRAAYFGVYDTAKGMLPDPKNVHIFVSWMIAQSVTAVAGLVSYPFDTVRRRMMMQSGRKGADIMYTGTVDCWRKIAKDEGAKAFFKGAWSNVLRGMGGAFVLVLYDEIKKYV

human ANT3 [16] = biological target: T3, human ANT3 (Homo sapiens, UniProt P12236); assay: ADP/ATP exchange with Lactococcus lactis expressing hANT3; format: biochemical
T3 sequence (P12236 1-298): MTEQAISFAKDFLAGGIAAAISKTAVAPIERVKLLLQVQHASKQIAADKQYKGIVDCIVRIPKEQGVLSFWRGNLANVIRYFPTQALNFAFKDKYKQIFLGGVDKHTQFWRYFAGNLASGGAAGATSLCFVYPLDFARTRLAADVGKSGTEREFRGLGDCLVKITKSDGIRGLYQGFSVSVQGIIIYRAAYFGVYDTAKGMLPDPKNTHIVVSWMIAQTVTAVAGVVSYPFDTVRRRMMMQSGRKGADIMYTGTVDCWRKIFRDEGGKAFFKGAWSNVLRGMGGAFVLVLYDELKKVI

MiaPaCa-2 cells = assay: Oxygen consumption rate in MiaPaCa-2 cells; format: cell-based, human; settings: after ADP addition, leelamine 50 pM as printed
How it was run: as §1

human ANT3 [17] = biological target: T3, human ANT3; assay: ADP/ATP exchange with isolated yeast mitochondria expressing hANT3; format: biochemical
human ANT1 [18] = biological target: T2, human ANT1; assay: ADP/ATP exchange with isolated yeast mitochondria expressing hANT1; format: biochemical
human ANT4 = biological target: T4, human ANT4 (Homo sapiens, UniProt Q9H0C2); assay: ADP/ATP exchange with isolated yeast mitochondria expressing hANT4; format: biochemical
T4 sequence (Q9H0C2 1-315): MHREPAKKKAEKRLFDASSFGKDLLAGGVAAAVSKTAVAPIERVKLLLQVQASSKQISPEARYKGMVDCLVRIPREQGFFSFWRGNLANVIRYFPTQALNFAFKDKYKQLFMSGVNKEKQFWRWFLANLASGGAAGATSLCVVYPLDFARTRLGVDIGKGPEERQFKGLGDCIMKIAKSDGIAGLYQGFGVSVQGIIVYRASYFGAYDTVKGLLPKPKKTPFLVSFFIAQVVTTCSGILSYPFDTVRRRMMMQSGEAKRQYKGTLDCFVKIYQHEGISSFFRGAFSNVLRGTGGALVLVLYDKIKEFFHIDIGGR

[19] = read-out: L. lactis hANT1 IC50, [3H]ADP uptake, ADP/ATP exchange, mean ± SEM
[20] = read-out: L. lactis hANT3 IC50, [3H]ADP uptake, ADP/ATP exchange, mean ± SEM
[21] = read-out: L. lactis hANT2 IC50, [3H]ADP uptake, ADP/ATP exchange, mean ± SEM

C[C@@H]1C[C@H]2CC[C@H](O2)[C@H](C)C(=O)O[C@@H](C)C[C@@H]2CC[C@@H](O2)[C@@H](C)C(=O)O[C@H](C)C[C@H]2CC[C@H](O2)[C@H](C)C(=O)O[C@@H](C)C[C@@H]2CC[C@@H](O2)[C@@H](C)C(=O)O1 [Nonactin]
IC50 [1]: 3.3 ± 0.4 µM
IC50 (in vitro [2]): > 100 µM
IC50 (in vitro [3]): > 100 µM
IC50 [4]: 3.3 ± 1.1 µM
IC50 (in vitro [5]): > 100 µM
IC50 [6]: 4.4 ± 1.3 µM
IC50 [7]: 4.7 ± 1.5 µM
IC50 (in vitro [8]): > 100 µM

CCCCc1oc2ccccc2c1C(=O)c1cc(I)c(OCCN(CC)CC)c(I)c1 [Amiodarone]
activity in LOPAC pilot screen (four hANT yeast strains [9]): identified as a hit
cytotoxic effect in glucose-containing medium (four hANT yeast strains [10]): exhibited cytotoxic effect in certain strains

CO[C@H](C/C=C\C=C\CC/C=C/C[C@H](C)/C=C/C(=C\C(=O)O)CC(=O)O)/C(C)=C\C=C(/C)C(=O)O [BKA, bongkrekic acid]
activity in LOPAC pilot screen (four hANT yeast strains [9]): weakly active
ADP/ATP exchange activity / ADP uptake (human ANT2 [11]): completely inhibited

N#CC(C#N)=NNc1ccc(OC(F)(F)F)cc1 [FCCP, carbonyl cyanide-4-(trifluoromethoxy) phenylhydrazone]
[3H]ADP uptake in L. lactis (human ANT2 [12]; 10 μM, L. lactis expressing hANT2 (Fig. 2B right)): inactive

O=C(O)c1nn(Cc2ccc(Cl)cc2Cl)c2ccccc12 [lonidamine]
ADP/ATP exchange activity / ADP uptake (human ANT2 [11]): reduced ADP uptake

antimycin
ADP/ATP exchange activity / ADP uptake (human ANT2 [11]): reduced ADP uptake

CC(C)(C)c1cc(C=C(C#N)C#N)cc(C(C)(C)C)c1O [Tyrphostin A9]
IC50 [1]: 13 ± 4 µM
IC50 (in vitro [2]): > 100 µM
IC50 (in vitro [3]): > 100 µM
IC50 [4]: 35 ± 15 µM
IC50 (in vitro [5]): > 100 µM
IC50 [6]: 42 ± 20 µM
IC50 [7]: 24 ± 10 µM
IC50 (in vitro [8]): > 100 µM

CN(C)c1ccc(O)c2c1C[C@H]1C[C@H]3[C@H](N(C)C)C(O)=C(C(N)=O)C(=O)[C@@]3(O)C(O)=C1C2=O [Minocycline]
IC50 [1]: > 100 µM
inhibition of [3H]ADP uptake by L. lactis (human ANT isoforms [13]): completely inactive
IC50 (in vitro [2]): > 100 µM
inhibition of exchange activity in the mitochondrial assay (human ANT isoforms [14]; 30 μM, in at least one yeast strain (Suppl. Table S1)): strong inhibition
IC50 (in vitro [3]): > 100 µM
IC50 [4]: > 100 µM
IC50 (in vitro [5]): > 100 µM
IC50 [6]: > 100 µM
IC50 [7]: > 100 µM
IC50 (in vitro [8]): > 100 µM

O=C(Nc1cc(C(F)(F)F)cc(C(F)(F)F)c1)c1cc(Cl)ccc1O [IMD 0354]
IC50 [1]: 0.85 ± 0.07 µM
IC50 [4]: 0.45 ± 0.1 µM
IC50 [6]: 0.58 ± 0.1 µM
IC50 [7]: 0.52 ± 0.08 µM

C=C1[C@@H]2CC[C@H]3[C@]4(C)C[C@H](O[C@@H]5O[C@H](CO)[C@@H](OS(=O)(=O)O)[C@H](OS(=O)(=O)O)[C@H]5OC(=O)CC(C)C)C[C@@H](C(=O)O)[C@H]4CC[C@]3(C2)[C@H]1O [ATR, atractyloside]
ADP/ATP exchange activity / ADP uptake (human ANT2 [11]): completely inhibited

CC(C)c1ccc2c(c1)CC[C@H]1[C@](C)(CN)CCC[C@]21C [Leelamine]
inhibition of [3H]ADP uptake by L. lactis (human ANT isoforms [13]): inhibited
oxygen consumption rate (OCR) (HCT116 cells): decreased the OCR to a similar extent as cATR
effect on hANT activity in mitochondrial assays (human ANT isoforms [14]; 100 μM, all isoforms): inhibited hANT activity
effect on translocase activity in mitochondria (human ANT isoforms [14]; 10 and 30 μM, hANT4, hANT3 and particularly hANT2 strains): increased translocase activity
effect on translocase activity in L. lactis expressing hANT1 (human ANT1 [15]; Fig. 3C): increased translocase activity
IC50 (human ANT1 [15]; [19]): > 100 µM
effect on translocase activity in L. lactis expressing hANT3 (human ANT3 [16]; Fig. 3C): inhibited the activity
IC50 (human ANT3 [16]; [20]): 47 ± 11 µM
oxygen consumption rate (OCR) (MiaPaCa-2 cells): decreased OCR
effect on translocase activity in L. lactis expressing hANT2 (human ANT2 [12]; Fig. 3C): increased translocase activity
IC50 (human ANT2 [12]; [21]): > 100 µM

O=C(O)c1ccc2cc(-c3ccc(O)c(C45CC6CC(CC(C6)C4)C5)c3)ccc2c1 [CD437]
inhibition of [3H]ADP uptake by L. lactis (human ANT isoforms [13]): inhibited
oxygen consumption rate (OCR) (HCT116 cells): inhibited OCR
IC50 (human ANT1 [15]; [19]): 54 ± 9 µM
IC50 (human ANT3 [16]; [20]): 94 ± 19 µM
cytotoxic effect in glucose-containing medium (four hANT yeast strains [10]): exhibited cytotoxic effect in certain strains
oxygen consumption rate (OCR) (MiaPaCa-2 cells): Neither CD437 nor closantel produced an appreciable level of reduction of OCR
selectivity for hANT2 over hANT3 (human ANT2 [12]; L. lactis assay): ~ 3 fold
IC50 (human ANT2 [12]; [21]): 36 ± 6.3 µM

C=C1[C@@H]2CC[C@H]3[C@]4(C)C[C@H](O[C@@H]5O[C@H](CO)[C@@H](OS(=O)(=O)O)[C@H](OS(=O)(=O)O)[C@H]5OC(=O)CC(C)C)CC(C(=O)O)(C(=O)O)[C@H]4CC[C@]3(C2)[C@H]1O [cATR, carboxyatractyloside]
oxygen consumption rate (OCR) (HCT116 cells): decreased OCR
ADP/ATP exchange activity / ADP uptake (human ANT2 [11]): completely inhibited
IC50 (human ANT1 [15]; [19]): 0.0024 ± 0.0005 µM
IC50 (human ANT3 [16]; [20]): 0.0023 ± 0.0007 µM
oxygen consumption rate (OCR) (MiaPaCa-2 cells): decreased OCR
IC50 (human ANT2 [12]; [21]): 0.0017 ± 0.0004 µM

COc1ccc2c(c[n+](C)c3c4cc5c(cc4ccc23)OCO5)c1OC [chelerythrine]
ADP/ATP exchange activity / ADP uptake (human ANT2 [11]): reduced ADP uptake

Cc1cc(C(C#N)c2ccc(Cl)cc2)c(Cl)cc1NC(=O)c1cc(I)cc(I)c1O (centres unmarked) [Closantel]
IC50 [1]: 9.6 ± 8.7 µM
inhibition of [3H]ADP uptake by L. lactis (human ANT isoforms [13]): inhibited
oxygen consumption rate (OCR) (HCT116 cells): inhibited OCR
IC50 (in vitro [2]): > 100 µM
IC50 (human ANT2 [11]): 92 ± 32 µM
IC50 (human ANT1 [15]): 15 ± 2.8 µM
selectivity for hANT1 over hANT3 (human ANT1 [15]; L. lactis assay): ~ 3 fold
IC50 (in vitro [3]): > 100 µM
IC50 (human ANT3 [16]): 47 ± 11 µM
IC50 [4]: 6.1 ± 2.4 µM
IC50 (in vitro [5]): > 100 µM
IC50 (human ANT3 [17]): 100 ± 32 µM
oxygen consumption rate (OCR) (MiaPaCa-2 cells): Neither CD437 nor closantel produced an appreciable level of reduction of OCR
IC50 [6]: 4.7 ± 0.8 µM
IC50 (human ANT2 [12]): 24 ± 4.2 µM
IC50 (human ANT1 [18]): 52 ± 15 µM
IC50 [7]: 6.3 ± 2.3 µM
IC50 (in vitro [8]): > 100 µM
IC50 (human ANT4): 64 ± 25 µM
